# Source: publication PMC11152992 (Nature, 2024)
# Tests used:
# [1] = target: 5-HT2A(N343A) (Homo sapiens, UniProt P28223, N343A); assay: 5-HT2A-Gq BRET at mutant receptor N343A; type: cell-based; conditions: 5-HT2A N343A versus wild type
# [2] = target: T1, 5-HT1A (Homo sapiens, UniProt P08908); assay: 5-HT1A-mediated Gi1 activation, BRET; type: cell-based; conditions: for maximum drug effect (Emax): 5-HT1A-mediated activation of Gi1, BRET; for 5-HT1A efficacy (in words): Gi BRET, compared with serotonin; for EC50: read-out: Gi BRET EC50, 5-HT1A-mediated Gi1 activation, HEK293-T cells; for selectivity for 5-HT1A > 5-HT2A: Gi BRET at 5-HT1A versus Gq BRET at 5-HT2A
# T1 sequence (P08908 1-422): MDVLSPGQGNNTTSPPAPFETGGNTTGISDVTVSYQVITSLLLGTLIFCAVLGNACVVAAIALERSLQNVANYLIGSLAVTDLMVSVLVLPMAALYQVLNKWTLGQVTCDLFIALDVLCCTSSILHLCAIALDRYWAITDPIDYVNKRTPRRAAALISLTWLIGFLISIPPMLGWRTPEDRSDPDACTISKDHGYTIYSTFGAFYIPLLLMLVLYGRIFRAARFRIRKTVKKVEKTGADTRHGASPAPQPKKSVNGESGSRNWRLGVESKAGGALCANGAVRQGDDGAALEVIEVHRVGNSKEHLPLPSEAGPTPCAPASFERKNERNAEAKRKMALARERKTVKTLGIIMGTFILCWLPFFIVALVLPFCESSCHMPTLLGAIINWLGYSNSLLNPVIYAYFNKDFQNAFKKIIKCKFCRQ
# [3] = target: 5-HT2A(V366N) (Homo sapiens, UniProt P28223, V366N); conditions: 5-HT2A V366N versus wild type
# Sequence of 5-HT2A(V366N) (P28223 whole entry V366N): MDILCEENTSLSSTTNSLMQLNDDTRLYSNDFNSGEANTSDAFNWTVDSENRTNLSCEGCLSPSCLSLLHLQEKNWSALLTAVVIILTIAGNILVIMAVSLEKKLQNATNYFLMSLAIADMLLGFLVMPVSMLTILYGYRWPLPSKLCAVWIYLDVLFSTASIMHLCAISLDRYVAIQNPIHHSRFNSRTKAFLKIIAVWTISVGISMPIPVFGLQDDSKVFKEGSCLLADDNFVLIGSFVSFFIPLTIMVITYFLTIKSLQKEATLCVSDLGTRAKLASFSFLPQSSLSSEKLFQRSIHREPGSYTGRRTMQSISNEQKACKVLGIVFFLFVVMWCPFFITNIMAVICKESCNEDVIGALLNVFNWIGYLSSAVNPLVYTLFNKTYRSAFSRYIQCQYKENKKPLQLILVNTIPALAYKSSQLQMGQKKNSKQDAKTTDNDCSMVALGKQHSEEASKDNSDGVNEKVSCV
# [4] = system: locomotor activity (measure of 5-HT1A activation); assay: Open-field locomotion assay; type: in vivo, C57BL/6J mice; conditions: mice, s.c.
# In short: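 Male C57BL/6J mice aged 10–15 weeks were habituated for 30 min, then pretreated with vehicle or WAY-100635 (1 or 2 mg kg⁻¹ s.c.). Test compound followed 15 min later, s.c. at 0.1–3 or 0.3–10 mg kg⁻¹. Mice were placed immediately in a clear arena lit at about 330 lux. Observers were blinded; total locomotion was recorded automatically over 30 min, n = 7–8 per group.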
# [5] = system: head-twitch response (measure of 5-HT2A activation); assay: Head-twitch response; type: in vivo, C57BL/6J mice; conditions: mice
# [6] = target: 5-HT2A (Homo sapiens, UniProt P28223); assay: 5-HT2A-mediated Gq activation, BRET; type: cell-based; conditions: for decrease in 5-HT2A potency: relative to 5-MeO-DMT
# Sequence of 5-HT2A (P28223 whole entry): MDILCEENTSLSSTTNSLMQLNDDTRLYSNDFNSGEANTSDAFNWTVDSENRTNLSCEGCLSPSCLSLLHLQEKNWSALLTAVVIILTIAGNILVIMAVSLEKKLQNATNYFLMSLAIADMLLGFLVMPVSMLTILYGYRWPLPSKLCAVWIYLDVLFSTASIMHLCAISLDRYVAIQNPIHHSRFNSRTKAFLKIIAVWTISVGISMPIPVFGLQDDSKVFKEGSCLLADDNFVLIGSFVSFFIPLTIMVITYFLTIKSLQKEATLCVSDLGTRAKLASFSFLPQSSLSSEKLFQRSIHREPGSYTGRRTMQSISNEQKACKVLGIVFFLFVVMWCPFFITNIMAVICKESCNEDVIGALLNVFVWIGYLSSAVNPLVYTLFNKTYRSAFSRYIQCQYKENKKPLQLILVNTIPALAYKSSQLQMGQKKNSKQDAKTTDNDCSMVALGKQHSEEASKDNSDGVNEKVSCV
# [7] = system: 5-HT1A(A365N); assay: 5-HT1A-Gi BRET at mutant receptor A365N; type: cell-based, human; conditions: 5-HT1A A365N versus wild type
# [8] = system: chronic social defeat stress mice; assay: Sucrose preference test after chronic social defeat stress; type: in vivo, C57BL/6J mice
# In short: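 Chronic social defeat was 10 days of 10-min bouts by CD-1 aggressors in male C57BL/6J mice. On day 10, stressed mice were housed singly and habituated to two water bottles, then given a two-bottle choice between water and 1% sucrose. Data were pooled from two independent experiments.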
# [9] = Mouse brain tissue binding; type: in vitro ADME; conditions: for % Compound remaining at 4 h: 37 °C; for fraction unbound at 4 h, 5 µM: mouse, mouse brain tissue
# [10] = Human plasma protein binding; type: in vitro ADME; conditions: for % Compound remaining at 4 h: 37 °C
# [11] = target: serotonin transporter (SERT) (Homo sapiens, UniProt P31645); assay: Serotonin transporter uptake inhibition; type: cell-based
# Sequence of serotonin transporter (SERT) (P31645 whole entry, species assumed): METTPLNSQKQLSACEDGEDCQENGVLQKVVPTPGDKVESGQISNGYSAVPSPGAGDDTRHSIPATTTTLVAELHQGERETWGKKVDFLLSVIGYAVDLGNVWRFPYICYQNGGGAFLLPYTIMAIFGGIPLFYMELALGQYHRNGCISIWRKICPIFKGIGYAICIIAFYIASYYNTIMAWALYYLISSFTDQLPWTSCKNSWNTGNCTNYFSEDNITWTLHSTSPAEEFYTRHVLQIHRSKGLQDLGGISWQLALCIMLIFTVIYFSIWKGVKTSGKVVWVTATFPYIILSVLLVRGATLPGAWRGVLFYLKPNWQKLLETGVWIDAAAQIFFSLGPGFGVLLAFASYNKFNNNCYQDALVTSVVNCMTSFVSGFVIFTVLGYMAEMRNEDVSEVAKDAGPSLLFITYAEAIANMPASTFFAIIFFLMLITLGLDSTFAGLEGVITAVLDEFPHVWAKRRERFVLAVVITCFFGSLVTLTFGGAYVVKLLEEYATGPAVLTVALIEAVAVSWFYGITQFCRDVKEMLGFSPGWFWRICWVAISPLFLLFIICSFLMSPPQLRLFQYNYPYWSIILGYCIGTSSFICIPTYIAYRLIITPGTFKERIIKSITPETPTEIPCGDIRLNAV
# [12] = system: chronic social defeat stress mice; assay: Social interaction; type: in vivo, C57BL/6J mice
# In short: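 Male C57BL/6J mice, 8 weeks old, had 10 consecutive days of 10-min defeat by a new CD-1 aggressor each day, then were housed overnight across a partition; controls were pair-housed and handled daily. Drug or vehicle was given 1 h after the last defeat, with SI testing 24 h later. The interaction ratio was interaction-zone time, target vs no-target; corner time and no-target locomotion were also scored. Pooled from three experiments; two-way ANOVA; resilient (>1) vs susceptible (<1) compared by Fisher's exact test.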
# [13] = Pharmacokinetics in plasma and brain after s.c. administration; type: in vivo, C57BL/6 male mice; conditions: mice; for AUClast / Cmax: 1 mg/kg SC
# In short: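 Male C57BL/6 mice (27; 3 per time point) received a subcutaneous solution formulation. Retro-orbital blood (~60 μl) was taken under light isoflurane at 0.083–12 h. Plasma and brain levels were measured by LC–MS/MS with non-compartmental analysis: Cmax and Tmax as observed, AUClast by linear trapezoidal rule, Kp calculated. For plasma protein binding, compound was spiked at 5 μM final into mouse plasma and dialysed 4 h at 37 °C.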
# [14] = system: other neurotransmitter transporters (OCT1, OCT2, PMAT); assay: OCT1, OCT2 and PMAT uptake inhibition; type: cell-based
# [15] = Mouse plasma protein binding; type: in vitro ADME; conditions: for % Compound remaining at 4 h: 37 °C; for fraction unbound at 4 h, 5 µM: mouse, mouse plasma
# [16] = system: all other G protein-coupled 5-HT receptors; assay: Off-target activity at 5-HT receptors; type: cell-based, human; conditions: compared with activity at 5-HT1A
# Sequence of 5-HT2A(N343A) (P28223 whole entry N343A): as the sequence (P28223 whole entry V366N) above, with N343A, N366V counted along it
smiles,measurement,setting,value
"CN(C)CCc1c[nH]c2ccccc12 [DMT, N,N-dimethyltryptamine, reference compound]",effect of N343A mutation on potency (in words),[1],minor effects
"CN(C)CCc1c[nH]c2ccc(O)c(F)c12 [4-F,5-OH-DMT]",decrease in potency by N343A mutation,[1],~19 fold
"O=C1CC2(CCCC2)CC(=O)N1CCCCN1CCN(c2ncccn2)CC1 [buspirone, reference compound]",maximum drug effect (Emax),[2],93.4 % of 5-HT
"CCN(CC)C(=O)[C@@H]1C=C2c3cccc4[nH]cc(c34)C[C@H]2N(C)C1 [LSD, lysergic acid diethylamide]",effect of V366N mutation on signalling efficacy at 5-HT2A (in words),[3],increase in signalling efficacy
CCN(C)CCc1c[nH]c2ccc(OC)cc12 [5-MeO-MET],locomotor activity in the open-field test (in words),[4],dose-dependent locomotor suppression
same,HTR (in words),[5]; following co-administration of the 5-HT1A-selective antagonist WAY-100635,strong dose-dependent activity
same,5-HT1A efficacy (in words),[2],full efficacy
same,EC50,[2],25.9 nM
"COc1ccc2[nH]cc(CCN3CCCC3)c2c1 [5-MeO-PyrT, 5-methoxy-N,N-pyrrolidinyl-tryptamine]",decrease in 5-HT2A potency,[6],about 3 fold
same,selectivity for 5-HT1A > 5-HT2A,[2],> 38 fold
same,increase in 5-HT1A > 5-HT2A selectivity,"[2]; cyclization of the amine moiety alone, relative to 5-MeO-DMT",approximately 38 fold
same,EC50,[2],2.1 nM
same,increase in potency at 5-HT1A,[2]; relative to 5-MeO-DMT,about 12 fold
"O=C1CCc2ccc(OCCCCN3CCN(c4cccc(Cl)c4Cl)CC3)cc2N1 [aripiprazole, reference compound]",maximum drug effect (Emax),[2],77.1 % of 5-HT
"CN(C)CCc1c[nH]c2ccc(O)cc12 [5-OH-DMT, bufotenine]",decrease in potency by A365N mutation,[7],about 18 fold
"COc1ccccc1N1CCN(CCN(C(=O)C2CCCCC2)c2ccccn2)CC1 [WAY-100635, reference compound]","increase of sucrose preference in stressed mice, treatment alone",[8]; stressed mice,not significant
"COc1ccc2[nH]cc(CCN3CCCCC3)c2c1 [5-MeO-PipT, 5-methoxypiperidinyl-tryptamine]",EC50,[2],88.5 nM
same,loss of potency at 5-HT1A,[2]; relative to 5-MeO-PyrT,~42 fold
"COc1ccc2[nH]cc(CCN3CC=CC3)c2c1F [4-F,5-MeO-3-PyrrolineT]",EC50,[2],0.22 nM
COc1ccc2[nH]cc(CCN3CC=CC3)c2c1 [5-MeO-3-PyrrolineT],EC50,[2],0.3 nM
same,further increase in potency at 5-HT1A,[2]; relative to 5-MeO-PyrT,around eightfold
CCN(CC)CCc1c[nH]c2ccc(OC)cc12 [5-MeO-DET],5-HT1A efficacy (in words),[2],full efficacy
same,EC50,[2],37.1 nM
"N#Cc1ccc2[nH]cc(CCCCN3CCN(c4ccc5oc(C(N)=O)cc5c4)CC3)c2c1 [vilazodone, reference compound]",lowest concentration showing activity,"[2]; 5-HT1A Gi BRET, suspected slow binding kinetics",30 pM
same,maximum drug effect (Emax),[2],97.4 % of 5-HT
"COc1ccc2[nH]cc(CCN(C)C)c2c1F [4-F,5-MeO-DMT]",decrease in 5-HT2A potency,[6],3 fold
same,increase in potency at 5-HT1A,[2]; relative to 5-MeO-DMT,14 fold
"NC(=O)N1c2ccccc2C=Cc2ccccc21 [Carbamazepine, reference compound]",% Compound remaining at 4 h,[9],96%
same,"fraction unbound at 4 h, 5 µM","[9]; pH 7.4, % Unbound",0.118
same,"fraction unbound at 4 h, 5 µM","[9]; pH 7.4, fu",0.118
"COc1ccc2[nH]cc(CCN3CCCC3)c2c1F [4-F,5-MeO-PyrT, 4-fluoro, 5-methoxypyrrolidinyl-tryptamine]",% Bound Mean,[10]; Human Plasma,26.01%
same,% Recovery,[10]; Human Plasma,81.8%
same,% Unbound,[10]; Human Plasma,73.99%
same,fu,[10]; Human Plasma,0.740
same,% Compound remaining at 4 h,[10]; Human Plasma,97.9%
same,% Bound R1,"[10]; Human Plasma, replicate 1, 4 h at 37 °C",22.19%
same,% Bound Mean,[9],82.5%
same,% Recovery,[9],88%
same,% Unbound,[9],17.5%
same,brain tissue binding,[9],82.5%
same,fu,[9],0.175
same,% Compound remaining at 4 h,[9],96%
same,% Bound R1,"[9]; replicate 1, 4 h at 37 °C",84.3%
same,sucrose preference in stressed mice relative to vehicle-treated animals,"[8]; 1 mg kg^-1 s.c., 1% sucrose two-bottle choice",significantly increased sucrose preference
same,locomotor activity in the open-field test (in words),[4],dose-dependent locomotor suppression
same,lowest dose that produced suppression of locomotion,[4],0.03 mg/kg
same,activity at the serotonin transporter (in words),[11],substantially reduced activity
same,social avoidance phenotype (decreased interaction ratio) in stress-exposed mice,"[12]; 1 mg kg^-1 s.c. 1 h after last defeat, SI test 24 h later",rescued
same,"interaction ratio in control mice, drug versus vehicle","[12]; 1 mg kg^-1 s.c., non-stressed mice",did not show any distinguishable differences in IR
same,increased time in the corners of the arena in defeated mice,[12]; drug-treated stressed mice,no longer observed
same,number of resilient mice (SI ratio > 1),[12]; drug-treated versus vehicle-treated stressed mice,increased the number of resilient mice
same,AUClast,[13]; Brain,128.34 ng·h/mL
same,Cmax,[13]; Brain,143.35 ng/mL
same,AUClast,[13]; Plasma,26.40 ng·h/mL
same,Cmax,[13]; Plasma,44.02 ng/mL
same,time within which compound was largely cleared,[13]; 1 mg kg^-1 s.c.,≤ 2 h
same,total brain-to-plasma ratio,[13]; 1 mg kg^-1 s.c.,3.3
same,unbound brain-to-plasma ratio,[13]; 1 mg kg^-1 s.c.,0.91
same,time of peak brain penetration,"[13]; 1 mg kg^-1 s.c., following drug administration",30 min
same,estimated free drug concentration in the brain at Tmax,"[13]; s.c. dose of 1 mg kg^-1, at 82.5% brain tissue binding",about 100 nM
same,activity at other neurotransmitter transporters (in words),[14],substantially reduced activity
same,HTR (in words),"[5]; doses up to 3 mg kg^-1, in the presence or absence of WAY-100635",did not produce notable HTR
same,EC50,"[6]; read-out: Gq BRET EC50, 5-HT2A-mediated Gq activation",300 nM
same,% Bound Mean,[15]; Mouse Plasma,37.36%
same,% Recovery,[15]; Mouse Plasma,84.7%
same,% Unbound,[15]; Mouse Plasma,62.64%
same,fu,[15]; Mouse Plasma,0.626
same,% Compound remaining at 4 h,[15]; Mouse Plasma,105.6%
same,% Bound R1,"[15]; Mouse Plasma, replicate 1, 4 h at 37 °C",32.04%
same,maximum drug effect (Emax),[2],102.8 % of 5-HT
same,selectivity for 5-HT1A > 5-HT2A,[2],greater than 800 fold
same,EC50,[2],0.37 nM
same,activity at other 5-HT receptors (in words),[16],substantially reduced activity
"CC(=O)CC(c1ccccc1)c1c(O)c2ccccc2oc1=O (stereo not shown) [Warfarin, reference compound]",% Compound remaining at 4 h,[10]; Human Plasma,108.8%
same,"fraction unbound at 4 h, 5 µM","[10]; human, human plasma, pH 7.4, % Bound R2, Human Plasma, replicate 2, 4 h at 37 °C",0.015
same,% Compound remaining at 4 h,[15]; Mouse Plasma,103.3%
same,"fraction unbound at 4 h, 5 µM","[15]; pH 7.4, % Bound R2, Mouse Plasma, replicate 2, 4 h at 37 °C",0.067
same,"fraction unbound at 4 h, 5 µM","[15]; pH 7.4, % Unbound",0.064
same,"fraction unbound at 4 h, 5 µM","[15]; pH 7.4, fu",0.064
